In ChEMBL document CHEMBL1629583, “Establishment of in vitro susceptibility testing methodologies and comparative activities of piperacillin in combination with the penem {beta}-lactamase inhibitor BLI-489” (2009):
Values after ≈ are worked out from the molar mass of the structure shown.

Assays:
Format in all cases: functional
[1] = test system: Streptococcus pneumoniae; experiment: Antimicrobial activity against penicillin-resistant Streptococcus pneumoniae clinical isolate after 18 to 22 hrs by broth microdilution method
[2] = test system: Haemophilus parainfluenzae; experiment: Antimicrobial activity against Haemophilus parainfluenzae clinical isolate after 18 to 22 hrs by broth microdilution method
[3] = test system: Klebsiella oxytoca; experiment: Antimicrobial activity against Klebsiella oxytoca clinical isolate after 18 to 22 hrs by broth microdilution method
[4] = test system: Acinetobacter lwoffii; experiment: Antimicrobial activity against Acinetobacter lwoffii clinical isolate after 18 to 22 hrs by broth microdilution method
[5] = test system: Enterococcus faecium; experiment: Antimicrobial activity against vancomycin-resistant Enterococcus faecium clinical isolate after 18 to 22 hrs by broth microdilution method
[6] = test system: Moraxella catarrhalis; experiment: Antimicrobial activity against Moraxella catarrhalis clinical isolate after 18 to 22 hrs by broth microdilution method
[7] = test system: Enterococcus hirae; experiment: Antimicrobial activity against Enterococcus hirae clinical isolate after 18 to 22 hrs by broth microdilution method
[8] = test system: Klebsiella pneumoniae; experiment: Antimicrobial activity against AmpC- producing Klebsiella pneumoniae clinical isolate after 18 to 22 hrs by broth microdilution method
[9] = test system: Providencia stuartii; experiment: Antimicrobial activity against Providencia stuartii clinical isolate after 18 to 22 hrs by broth microdilution method
[10] = test system: Stenotrophomonas maltophilia; experiment: Antimicrobial activity against Stenotrophomonas maltophilia clinical isolate after 18 to 22 hrs by broth microdilution method
[11] = test system: Streptococcus agalactiae; experiment: Antimicrobial activity against Streptococcus agalactiae clinical isolate after 18 to 22 hrs by broth microdilution method
[12] = test system: Proteus mirabilis; experiment: Antimicrobial activity against Proteus mirabilis clinical isolate after 18 to 22 hrs by broth microdilution method
[13] = test system: Enterococcus durans; experiment: Antimicrobial activity against Enterococcus durans clinical isolate after 18 to 22 hrs by broth microdilution method
[14] = test system: Staphylococcus epidermidis; experiment: Antimicrobial activity against methicillin-resistant Staphylococcus epidermidis clinical isolate after 18 to 22 hrs by broth microdilution method
[15] = test system: Escherichia coli; experiment: Antimicrobial activity against Escherichia coli clinical isolate after 18 to 22 hrs by broth microdilution method
[16] = test system: Streptococcus pneumoniae; experiment: Antimicrobial activity against penicillin-susceptible Streptococcus pneumoniae clinical isolate after 18 to 22 hrs by broth microdilution method in presence of beta-lactamase inhibitor Tazobactam
Procedure, shortened: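 Broth microdilution per CLSI in Mueller-Hinton II broth supplemented with 5% lysed horse blood, using serial dilutions of piperacillin-tazobactam. Inoculum was 10^5 CFU/ml. Incubation was 18 to 22 h at 35°C in ambient air. MIC was the lowest concentration with no growth visible to the unaided eye.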

[17] = test system: Acinetobacter junii; experiment: Antimicrobial activity against Acinetobacter junii clinical isolate after 18 to 22 hrs by broth microdilution method in presence of beta-lactamase inhibitor Tazobactam
Procedure, shortened: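 Piperacillin-tazobactam was tested on recent clinical isolates by CLSI broth microdilution in Mueller-Hinton II broth, with tazobactam at constant 4 μg/ml. Wells held 10^5 CFU/ml and were incubated 18 to 22 h at 35°C in ambient air. MIC was the lowest concentration with no growth visible to the unaided eye.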

[18] = test system: Enterococcus hirae; experiment: Antimicrobial activity against Enterococcus hirae clinical isolate after 18 to 22 hrs by broth microdilution method in presence of beta-lactamase inhibitor BLI-489
Procedure, shortened: (§1)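 CLSI broth microdilution in Mueller-Hinton II broth. Serial dilutions of piperacillin were tested with BLI-489 held at a constant 4 μg/ml. Inoculum was 10^5 CFU/ml. Plates were incubated 18 to 22 h at 35°C in ambient air. MIC was the lowest concentration giving complete growth inhibition by unaided eye.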

[19] = test system: Acinetobacter junii; experiment: Antimicrobial activity against Acinetobacter junii clinical isolate after 18 to 22 hrs by broth microdilution method in presence of beta-lactamase inhibitor BLI-489
Procedure, shortened: (§2)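 CLSI broth microdilution in Mueller-Hinton II broth. Piperacillin serial dilutions were combined with BLI-489 held constant at 4 μg/ml. Inoculum was 10^5 CFU/ml. Plates were incubated 18 to 22 h at 35°C in ambient air. MIC was the lowest concentration completely inhibiting growth seen by the unaided eye. Piperacillin-tazobactam interpretive criteria were applied.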

[20] = test system: Enterobacter cloacae; experiment: Antimicrobial activity against AmpC beta-lactamase-producing Enterobacter cloacae clinical isolate after 18 to 22 hrs by broth microdilution method in presence of beta-lactamase inhibitor BLI-489; procedure, shortened: as §2
[21] = test system: Enterococcus faecalis; experiment: Antimicrobial activity against Enterococcus faecalis clinical isolate after 18 to 22 hrs by broth microdilution method in presence of beta-lactamase inhibitor Tazobactam
Procedure, shortened: (§3)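 CLSI broth microdilution in Mueller-Hinton II broth. Antibiotic in serial dilution with the β-lactamase inhibitor held at a constant 4 μg/ml. Inoculum 10^5 CFU/ml. Incubated 18 to 22 h at 35°C in ambient air.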

[22] = test system: Peptostreptococcus anaerobius; experiment: Antimicrobial activity against Peptostreptococcus anaerobius clinical isolate after 18 to 22 hrs by broth microdilution method
[23] = test system: Bacteroides uniformis; experiment: Antimicrobial activity against Bacteroides uniformis clinical isolate after 18 to 22 hrs by broth microdilution method
[24] = test system: Acinetobacter baumannii; experiment: Antimicrobial activity against Acinetobacter baumannii clinical isolate after 18 to 22 hrs by broth microdilution method in presence of beta-lactamase inhibitor BLI-489; procedure, shortened: as §2
[25] = test system: Enterococcus faecalis; experiment: Antimicrobial activity against vancomycin-resistant Enterococcus faecalis clinical isolate after 18 to 22 hrs by broth microdilution method in presence of beta-lactamase inhibitor BLI-489; procedure, shortened: as §3
[26] = test system: Proteus mirabilis; experiment: Antimicrobial activity against Proteus mirabilis clinical isolate after 18 to 22 hrs by broth microdilution method in presence of beta-lactamase inhibitor Tazobactam
Procedure, shortened: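 Piperacillin-tazobactam was tested by CLSI broth microdilution in Mueller-Hinton II broth against clinical isolates. Inoculum was 10^5 CFU/ml, with 18 to 22 h incubation at 35°C in ambient air. MIC was read as the lowest concentration completely inhibiting visible growth.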

[27] = test system: Pseudomonas aeruginosa; experiment: Antimicrobial activity against Pseudomonas aeruginosa clinical isolate after 18 to 22 hrs by broth microdilution method in presence of beta-lactamase inhibitor BLI-489; procedure, shortened: as §1
[28] = test system: Proteus mirabilis; experiment: Antimicrobial activity against Proteus mirabilis clinical isolate after 18 to 22 hrs by broth microdilution method in presence of beta-lactamase inhibitor BLI-489; procedure, shortened: as §1

Question: How did the MIC50 [1] turn out when `C[C@H]1COc2c(N3CCN(C)CC3)c(F)cc3c(=O)c(C(=O)O)cn1c23.C[C@H]1COc2c(N3CCN(C)CC3)c(F)cc3c(=O)c(C(=O)O)cn1c23.O` [LEVOFLOXACIN] was run?
Answer: 1 µg/mL

Question: What about the MIC90 [1] of the same compound?
Answer: 1 µg/mL

Question: What about the MIC [2] of the same compound?
Answer: ≤ 0.015 µg/mL

Question: What about the MIC50 [2] of the same compound?
Answer: ≤ 0.015 µg/mL

Question: What about the MIC90 [2] of the same compound?
Answer: 0.06 µg/mL

Question: And the MIC50 [3]?
Answer: 0.03 µg/mL

Question: What about the MIC90 [3] of the same compound?
Answer: 0.25 µg/mL

Question: And the MIC50 [4]?
Answer: 0.12 µg/mL

Question: What about the MIC90 [4] of the same compound?
Answer: 2 µg/mL

Question: And the MIC [5]?
Answer: > 16 µg/mL

Question: What about the MIC50 [5] of the same compound?
Answer: > 16 µg/mL

Question: And the MIC50 [6]?
Answer: 0.03 µg/mL

Question: And the MIC90 [6]?
Answer: 0.06 µg/mL

Question: And the MIC50 [7]?
Answer: 1 µg/mL

Question: What about the MIC90 [7] of the same compound?
Answer: 8 µg/mL

Question: And the MIC50 [8]?
Answer: 2 µg/mL

Question: What about the MIC90 [8] of the same compound?
Answer: > 16 µg/mL

Question: What about the MIC50 [9] of the same compound?
Answer: 1 µg/mL

Question: And the MIC90 [9]?
Answer: 16 µg/mL

Question: And the MIC50 [10]?
Answer: 1 µg/mL

Question: What about the MIC90 [10] of the same compound?
Answer: 4 µg/mL

Question: What about the MIC50 [11] of the same compound?
Answer: 1 µg/mL

Question: And the MIC90 [11]?
Answer: 1 µg/mL

Question: What about the MIC50 [12] of the same compound?
Answer: 0.5 µg/mL

Question: And the MIC90 [12]?
Answer: 16 µg/mL

Question: What about the MIC50 [13] of the same compound?
Answer: 1 µg/mL

Question: What about the MIC90 [13] of the same compound?
Answer: 8 µg/mL

Question: And the MIC50 [14]?
Answer: 2 µg/mL

Question: What about the MIC90 [14] of the same compound?
Answer: > 16 µg/mL

Question: What about the MIC50 [15] of the same compound?
Answer: 0.03 µg/mL

Question: And the MIC90 [15]?
Answer: 8 µg/mL

Question: How did the MIC50 [16] turn out when `CCN1CCN(C(=O)N[C@@H](C(=O)N[C@@H]2C(=O)N3[C@@H]2SC(C)(C)[C@@H]3C(=O)O)c2ccccc2)C(=O)C1=O` [PIPERACILLIN] was run?
Answer: 0.008 µg/mL

Question: And the MIC90 [16]?
Answer: 0.015 µg/mL

Question: And the MIC50 [1]?
Answer: 2 µg/mL (≈ 3.86 µM)

Question: What about the MIC90 [1] of the same compound?
Answer: 4 µg/mL (≈ 7.73 µM)

Question: What about the MIC50 [2] of the same compound?
Answer: 0.06 µg/mL (≈ 0.116 µM)

Question: What about the MIC90 [2] of the same compound?
Answer: 0.5 µg/mL (≈ 0.966 µM)

Question: What about the MIC50 [17] of the same compound?
Answer: ≤ 0.12 µg/mL

Question: What about the MIC90 [17] of the same compound?
Answer: 32 µg/mL

Question: And the MIC50 [3]?
Answer: 8 µg/mL (≈ 15.5 µM)

Question: And the MIC90 [3]?
Answer: 64 µg/mL (≈ 124 µM)

Question: What about the MIC50 [18] of the same compound?
Answer: 2 µg/mL

Question: What about the MIC90 [18] of the same compound?
Answer: 8 µg/mL

Question: What about the MIC50 [19] of the same compound?
Answer: 4 µg/mL

Question: What about the MIC90 [19] of the same compound?
Answer: 16 µg/mL

Question: And the MIC50 [20]?
Answer: 2 µg/mL

Question: And the MIC90 [20]?
Answer: 8 µg/mL

Question: What about the MIC [21] of the same compound?
Answer: 2 µg/mL

Question: What about the MIC50 [21] of the same compound?
Answer: 2 µg/mL

Question: And the MIC90 [21]?
Answer: 4 µg/mL

Question: What about the MIC50 [22] of the same compound?
Answer: 0.06 µg/mL (≈ 0.116 µM)

Question: And the MIC90 [22]?
Answer: 0.06 µg/mL (≈ 0.116 µM)

Question: And the MIC50 [4]?
Answer: 4 µg/mL (≈ 7.73 µM)

Question: What about the MIC90 [4] of the same compound?
Answer: 128 µg/mL (≈ 247 µM)

Question: What about the MIC [5] of the same compound?
Answer: > 128 µg/mL

Question: And the MIC50 [5]?
Answer: > 128 µg/mL

Question: And the MIC50 [6]?
Answer: 0.25 µg/mL (≈ 0.483 µM)

Question: And the MIC90 [6]?
Answer: 8 µg/mL (≈ 15.5 µM)

Question: And the MIC50 [23]?
Answer: 16 µg/mL (≈ 30.9 µM)

Question: What about the MIC90 [23] of the same compound?
Answer: 32 µg/mL (≈ 61.8 µM)

Question: And the MIC50 [7]?
Answer: 4 µg/mL (≈ 7.73 µM)

Question: What about the MIC90 [7] of the same compound?
Answer: 16 µg/mL (≈ 30.9 µM)

Question: And the MIC50 [8]?
Answer: > 128 µg/mL

Question: What about the MIC90 [8] of the same compound?
Answer: > 128 µg/mL

Question: And the MIC50 [24]?
Answer: > 128 µg/mL

Question: What about the MIC90 [24] of the same compound?
Answer: > 128 µg/mL

Question: And the MIC50 [9]?
Answer: 2 µg/mL (≈ 3.86 µM)

Question: What about the MIC [10] of the same compound?
Answer: > 128 µg/mL

Question: And the MIC50 [10]?
Answer: > 128 µg/mL

Question: And the MIC90 [10]?
Answer: > 128 µg/mL

Question: And the MIC50 [11]?
Answer: 0.12 µg/mL (≈ 0.232 µM)

Question: What about the MIC90 [11] of the same compound?
Answer: 0.25 µg/mL (≈ 0.483 µM)

Question: And the MIC [25]?
Answer: 2 µg/mL

Question: What about the MIC50 [25] of the same compound?
Answer: 2 µg/mL

Question: And the MIC90 [25]?
Answer: 64 µg/mL

Question: And the MIC50 [12]?
Answer: > 128 µg/mL

Question: What about the MIC90 [12] of the same compound?
Answer: > 128 µg/mL

Question: What about the MIC50 [13] of the same compound?
Answer: 4 µg/mL (≈ 7.73 µM)

Question: And the MIC90 [13]?
Answer: 16 µg/mL (≈ 30.9 µM)

Question: And the MIC50 [26]?
Answer: 0.25 µg/mL

Question: And the MIC90 [26]?
Answer: 2 µg/mL

Question: And the MIC50 [27]?
Answer: 8 µg/mL

Question: What about the MIC90 [27] of the same compound?
Answer: 64 µg/mL

Question: What about the MIC50 [14] of the same compound?
Answer: 8 µg/mL (≈ 15.5 µM)

Question: And the MIC90 [14]?
Answer: 64 µg/mL (≈ 124 µM)

Question: What about the MIC50 [28] of the same compound?
Answer: 0.25 µg/mL

Question: What about the MIC90 [28] of the same compound?
Answer: 0.5 µg/mL

Question: What about the MIC50 [15] of the same compound?
Answer: 2 µg/mL (≈ 3.86 µM)

Question: And the MIC90 [15]?
Answer: > 128 µg/mL
